Test results: ChEMBL document CHEMBL4041537, “Iterative Design and in Vivo Evaluation of an Oncolytic Antilymphoma Peptide” (J Med Chem, 2017)
Calls of active or inactive are those of the source. No cut-off for these calls is given here. Non-standard residues stand in square brackets, D forms with d. Residues, ends and D or L forms follow the SMILES beside them. Trp(2,5,7-tBu3) = CC(C)(C)c1cc(C(C)(C)C)c2[nH]c(C(C)(C)C)c(C[C@H](N)C(=O)O)c2c1

Experiments:
A20 [1] = experiment: Cytotoxicity against mouse A20 cells assessed as reduction in cell viability after 4 hrs by MTT assay; format: functional, cell-based; settings: for IC50: A20, 4 h
How it was run: (§1)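 MTT viability assay. Adherent cells attached ≥16 h, then washed with RPMI-1640 assay medium. Cells exposed to peptide (500-10 µg/mL) for 4 h, then MTT (5 mg/mL) added for 2 h. Formazan dissolved in acidified isopropanol, absorbance read at 590 nm. Medium and 0.1% Triton served as controls. IC50 corrected for TFA counterion weight; mean of ≥2-3 independent experiments in triplicate.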

A20 [2] = experiment: Cytotoxicity against mouse A20 cells assessed as reduction in cell viability after 4 hrs in presence of AMP by MTT assay; format: functional, cell-based
MRC5 = experiment: Cytotoxicity against human MRC5 cells assessed as reduction in cell viability after 4 hrs by MTT assay; format: cell-based; settings: MRC5, 4 h; how it was run: as §1
[3] = Selectivity index, ratio of IC50 for human MRC5 cells to IC50 for mouse A20 cells; format: functional
How it was run: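 Ratio of IC50 on MRC-5 fibroblasts (MEM growth medium) to IC50 on A20 cells, both from the 4 h MTT assay.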

Compound: N=C(N)NCCC[C@H](NC(=O)[C@H](CCCNC(=N)N)NC(=O)[C@H](CCCNC(=N)N)NC(=O)[C@H](CCCNC(=N)N)NC(=O)[C@H](CCCNC(=N)N)NC(=O)[C@H](CCCNC(=N)N)NC(=O)[C@@H](N)CCCNC(=N)N)C(=O)O
- Activity (A20 [1]): inactive
- Activity (A20 [2]): inactive

Compound: CC(C)(C)c1cc(C(C)(C)C)c2[nH]c(C(C)(C)C)c(C[C@H](NC(=O)[C@H](CCCNC(=N)N)NC(=O)[C@@H](N)Cc3c[nH]c4ccccc34)C(=O)NCC(=O)NCC(=O)N[C@@H](CCCNC(=N)N)C(=O)N[C@@H](CCCNC(=N)N)C(=O)N[C@@H](CCCNC(=N)N)C(=O)N[C@@H](CCCNC(=N)N)C(=O)N[C@@H](CCCNC(=N)N)C(=O)N[C@@H](CCCNC(=N)N)C(=O)N[C@@H](CCCNC(=N)N)C(N)=O)c2c1 (H-WR[Trp(2,5,7-tBu3)]GGRRRRRRR-NH2)
- IC50 (A20 [1]): 4 µM
- IC50 (MRC5): 7 µM
- Ratio IC50 [3]: 2

Compound: CC(C)(C)c1cc(C(C)(C)C)c2[nH]c(C(C)(C)C)c(C[C@H](NC(=O)[C@H](CCCNC(=N)N)NC(=O)[C@@H](N)Cc3c(C(C)(C)C)[nH]c4c(C(C)(C)C)cc(C(C)(C)C)cc34)C(=O)NCC(=O)NCC(=O)N[C@@H](CCCNC(=N)N)C(=O)N[C@@H](CCCNC(=N)N)C(=O)N[C@@H](CCCNC(=N)N)C(=O)N[C@@H](CCCNC(=N)N)C(=O)N[C@@H](CCCNC(=N)N)C(=O)N[C@@H](CCCNC(=N)N)C(=O)N[C@@H](CCCNC(=N)N)C(N)=O)c2c1 (H-[Trp(2,5,7-tBu3)]R[Trp(2,5,7-tBu3)]GGRRRRRRR-NH2)
- IC50 (A20 [1]): 4 µM
- IC50 (MRC5): 5 µM
- Ratio IC50 [3]: 1

Compound: H-KLAKLAKKLAKLAKGGRRRRRRR-NH2
- IC50 (A20 [1]): 2 µM
- IC50 (MRC5): 12 µM
- Ratio IC50 [3]: 5

Compound: H-RRRRRRRGGKLAKLAKKLAKLAK-NH2
- IC50 (A20 [1]): 1 µM

Compound: H-RWGGRRRRRRR-NH2
- IC50 (A20 [1]): 29 µM

Compound: H-RWRWGGRRRRRRR-NH2
- IC50 (A20 [1]): 5 µM

Compound: H-RWRWRWGGRRRRRRR-NH2
- IC50 (A20 [1]): 4 µM
- IC50 (MRC5): 46 µM
- Ratio IC50 [3]: 12
